Assay outcomes: PubChem, several laboratories
Compounds with a hit are over-represented: about 2.3% of the library has one in this group of screens.
GalR3 antagonist: antagonists of human GalR3; O60755; HEK293 GalR3-CNG cAMP membrane potential fluorescence; galR3 body fused to GalR1 C-terminus; inhibition, % at 3 µM; 0.44% of 360,000 active; AID 651719;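 active = inhibition above the screen-wide average plus 3 SD, cut at about 13% in these data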;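 also: forskolin and galanin both at EC90 stimulate the cells; cAMP rise reported by CNG channel membrane potential dye signal; 0% = forskolin plus galanin with DMSO and 100% = forskolin alone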
NR2F2 inh: NR2F2 (human) inhibition, primary screen; P24468; HEK293T NGFI-A luciferase reporter, luminescence; inhibition, % at 8.6 µM; 0.7% of 370,000 active; AID 686940;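 active = inhibition above a per-plate cutoff, mean inhibition of test wells between control levels plus 3 SD, cut at about 38% in these data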;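 also: cells cotransfected with COUP-TFII expression vector driving the NGFI-A reporter; 0% = median of COUP-TF2 test wells and 100% = reporter-only cells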
NR2E3 ag-1: agonists of human NR2E3 nuclear receptor. Q9Y5X4. CHO-S Gal4-NCOR/VP16-NR2E3 two-hybrid, luciferase. inhibition of corepressor binding, % at 3.98 µM. 0.35% of 360,000 active. AID 602229;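 active = inhibition above the mean of all tested compounds plus 3 SD, cut at about 70% in these data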;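 also: 0% = DMSO with NR2E3 transfected cells and 100% = cells lacking NR2E3 construct; higher means lower luciferase signal from less NR2E3 corepressor binding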
Target sequence (Q9Y5X4 whole entry, looked up, the tested form may be a part): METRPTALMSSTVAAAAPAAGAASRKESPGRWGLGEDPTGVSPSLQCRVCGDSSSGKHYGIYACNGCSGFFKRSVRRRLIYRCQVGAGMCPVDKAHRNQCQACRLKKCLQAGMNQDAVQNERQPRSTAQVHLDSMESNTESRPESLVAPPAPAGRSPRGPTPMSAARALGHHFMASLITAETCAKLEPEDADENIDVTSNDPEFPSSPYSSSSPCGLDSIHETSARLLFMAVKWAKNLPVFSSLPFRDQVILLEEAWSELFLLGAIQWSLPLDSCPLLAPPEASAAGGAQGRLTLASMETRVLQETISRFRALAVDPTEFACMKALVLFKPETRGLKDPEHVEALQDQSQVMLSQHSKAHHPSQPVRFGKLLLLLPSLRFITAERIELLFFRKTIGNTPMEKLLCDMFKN
CHT inh: inhibits the human high affinity choline transporter; CHT-expressing cells, membrane potential dye, choline response; active compounds read low; 0.86% of 310,000 active; B-score at 10 µM;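 active = B-score over 3 SD under the library average, and starting fluorescence ratio not unusually high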;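 also: choline stimulus applied at its EC90 after an EC20 pre-addition; B-score computed on integrated fluorescence ratio after choline addition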
CHT allo act: human CHT allosteric activation; AID 488977; 0.49% of 310,000 active; CHT-expressing cells, membrane potential dye, choline EC20; active compounds read high; LV-AA mutant CHT in HEK293 cells; B-score at 10 µM;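 active = initial fluorescence not abnormally high and integrated response B-score, plate-corrected, over 3 SD above library mean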
NR2E3 ag-2: activates human photoreceptor nuclear receptor NR2E3. GST-NR2E3/biotin-RetCOR TR-FRET, 1536-well. inhibition of corepressor binding, % at 4.78 µM. 0.12% of 320,000 active;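 active = percent inhibition above the cutoff of mean plus 3 SD of all tested compounds, set per screening campaign, cut at about 20% in these data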;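 also: 0% = DMSO wells and 100% = biotin wells as full block of FRET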
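system = GST-tagged NR2E3 plus biotinylated RetCOR corepressor | input = 1.35 nM GST-NR2E3 | also added = 7 nM biotin-RetCOR | schedule = 5 h incubation at 4 °C | measured by = TR-FRET with europium anti-GST and streptavidin-D2, 340 nm excitation | read-out = percent loss of FRET ratio relative to control wells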
CHT inh conf: human CHT inhibition, confirmatory screen. shares compounds with CHT inh. CHT-expressing cells, choline membrane potential dye; LV-to-AA substituted CHT, HEK293 cells. CHT activity remaining % of control (active compounds read low), % at 10 µM. 70% of 2,400 active. AID 493221;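 active = choline transporter activity left, mean of duplicates at 10 µM, below buffer-only control mean minus 3 SD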;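 also: depolarization triggered by choline at its EC90 following an EC20 pre-addition; 0% = hemicholinium-3 full block and 100% = buffer-only control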
HEK293 MPD ctr: activity in parental HEK293 cells lacking CHT; shares compounds with CHT inh; membrane potential ratio readout (active if shifted either direction beyond buffer ±3SD; no single direction) at 10 µM; AID 493222; membrane potential dye, choline response; active = decrease or increase beyond buffer ±3SD; 4% of 2,400 active;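 also: parental cells lack the transporter so any hit is non-specific; ratio is peak minus trough fluorescence over baseline after EC90 choline challenge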
* marks the source's active call; other numbers are inactive results.

Screening CC(C)C(=O)Nc1ncc(Cc2ccccc2Cl)s1 returned GalR3 antagonist 1, NR2F2 inh 1, NR2E3 ag-1 -52, CHT inh inactive, CHT allo act inactive and NR2E3 ag-2 2.
CCn1cc(C(=O)O)c(=O)c2cc(Br)ccc21 was read as GalR3 antagonist -1, NR2F2 inh 2, NR2E3 ag-1 -16, CHT inh inactive, CHT allo act inactive and NR2E3 ag-2 7.
O=C(Cc1ccc(Cl)cc1)NNC(=S)NC(=O)c1cccs1 was read as GalR3 antagonist -4, NR2F2 inh -7, NR2E3 ag-1 -23, CHT inh -5.2*, CHT allo act inactive, NR2E3 ag-2 -1, CHT inh conf inactive and HEK293 MPD ctr inactive.
`CN(/N=C/c1cc(Cl)cc(Cl)c1O)C(=S)NC(C)(C)C` gave GalR3 antagonist -2, NR2F2 inh -11, NR2E3 ag-1 -11, CHT inh -5.4*, CHT allo act inactive, NR2E3 ag-2 -4, CHT inh conf 68%* and HEK293 MPD ctr inactive.
CC(C)(C)NS(=O)(=O)c1ccc(N2C(=O)c3ccccc3C2=O)cc1 was read as GalR3 antagonist -4, NR2F2 inh 1, NR2E3 ag-1 -3, CHT inh -7.5*, CHT allo act inactive, NR2E3 ag-2 1, CHT inh conf 60%* and HEK293 MPD ctr inactive.
`CCN(CC)C(=O)CSc1nc2ccc(NC(=O)CSc3nnc(N)s3)cc2s1` gave GalR3 antagonist -6, NR2F2 inh -3, NR2E3 ag-1 9, CHT inh inactive, CHT allo act inactive and NR2E3 ag-2 2.
For O=C(Nc1ccc2c(c1)OCCO2)C1CCC1 the results were GalR3 antagonist -5, NR2F2 inh -5, NR2E3 ag-1 -18, CHT inh inactive, CHT allo act inactive and NR2E3 ag-2 -1.
`COc1ccc(-n2c(N)cc(=O)[nH]c2=O)cc1` gave CHT inh inactive, CHT allo act inactive and NR2E3 ag-2 1.
`NC1=NC2(CCCCCC2)n2c(nc3ccccc32)N1` gave GalR3 antagonist -6, NR2F2 inh -2, NR2E3 ag-1 -48, CHT inh -5.5*, CHT allo act inactive, NR2E3 ag-2 -2, CHT inh conf 15%* and HEK293 MPD ctr inactive.
CCOC(=O)c1cccc(NC(=O)CSc2nc3ccccc3c(=O)n2CC)c1 was read as GalR3 antagonist -5, NR2F2 inh -12, NR2E3 ag-1 -11, CHT inh inactive, CHT allo act inactive and NR2E3 ag-2 0.
For O=C(NCC1CCN(C(=O)C(=O)c2cc3ccccc3o2)CC1)c1cc(C(F)(F)F)cc(C(F)(F)F)c1 the results were GalR3 antagonist 1 and NR2F2 inh 3.
O=C(NNC1=C(C(=O)C(F)(F)F)CCC1)c1ccc(Br)cc1 was read as GalR3 antagonist -2, NR2F2 inh 21, NR2E3 ag-1 -58, CHT inh -7.5*, CHT allo act inactive, NR2E3 ag-2 2, CHT inh conf 43%* and HEK293 MPD ctr inactive.
COc1ccc(-n2c(COc3ccccc3)nnc2SCC(=O)Nc2ccc3c(c2)OCCO3)cc1 was read as NR2F2 inh 16.
For Cc1cccc(Cn2cc(CN3CC(N(C)CCCOC(=O)c4cc5ccccc5o4)CS3(=O)=O)nn2)c1 (stereo not given) the results were NR2F2 inh 6.
Screening CC(=O)Nc1cc(NC(C)=O)cc(C(=O)OC(C)C(=O)Nc2ccc(S(=O)(=O)N3CCCC3)cc2)c1 (stereo not given) returned GalR3 antagonist 2, NR2F2 inh 10, NR2E3 ag-1 -8, CHT inh -5*, CHT allo act inactive, NR2E3 ag-2 0, CHT inh conf 45%* and HEK293 MPD ctr inactive.
Cc1nc([N+](=O)[O-])c(Br)n1Cc1ccccc1 was read as GalR3 antagonist -4, NR2F2 inh -2, NR2E3 ag-1 10, CHT inh -10*, CHT allo act inactive, NR2E3 ag-2 0, CHT inh conf 61%* and HEK293 MPD ctr inactive.
Screening O=C(O)/C(=C\c1ccccc1OC(F)F)Sc1nnc(-c2ccc(F)cc2)o1 returned GalR3 antagonist -1, NR2F2 inh 12, NR2E3 ag-1 -7, CHT inh -5.6*, CHT allo act inactive, NR2E3 ag-2 0, CHT inh conf 31%* and HEK293 MPD ctr inactive.
O=C(COc1ccc(/C=N/NC(=O)c2ccncc2)cc1)Nc1ccc([N+](=O)[O-])cc1 was read as GalR3 antagonist -6, NR2F2 inh 0, NR2E3 ag-1 -8, CHT inh inactive, CHT allo act inactive and NR2E3 ag-2 -2.
For OC[C@H]1O[C@@H](n2cnc3c(NC4CCCC4)ncnc32)[C@H](O)[C@@H]1O the results were GalR3 antagonist 3, NR2F2 inh -52, NR2E3 ag-1 7, CHT inh inactive, CHT allo act inactive and NR2E3 ag-2 4.
O=C(CSc1nnc(-c2ccccc2F)n1Cc1ccco1)Nc1ccccc1-c1ccccc1 was read as NR2F2 inh 14.
For CCCC(=O)NC(c1cccs1)c1cc([N+](=O)[O-])c2cccnc2c1O (stereo not given) the results were GalR3 antagonist -6, NR2F2 inh 11, NR2E3 ag-1 16, CHT inh inactive, CHT allo act inactive and NR2E3 ag-2 -2.
CN(C)CCN(C(=O)c1ccc2c(c1)OCCO2)c1nc2c(Cl)cccc2s1 was read as GalR3 antagonist 0, NR2F2 inh -1, NR2E3 ag-1 -10, CHT inh inactive, CHT allo act inactive and NR2E3 ag-2 2.
For O=C(CCn1nnc(-c2cccs2)n1)NCc1cccs1 the results were NR2F2 inh -4.
CN(Cc1ccccc1)S(=O)(=O)c1cccc(C(=O)OCc2cccc(C(F)(F)F)c2)c1 was read as NR2F2 inh 14.
`Cc1ccccc1NC(=O)c1ccc(C)c(S(=O)(=O)N2CCN(C)CC2)c1` gave GalR3 antagonist -10, NR2F2 inh -16, NR2E3 ag-1 -4, CHT inh -5.7*, CHT allo act inactive, CHT inh conf 59%* and HEK293 MPD ctr inactive.
CC(C)n1c(O)c(N=NC(=O)Cc2csc(N3CCOCC3)n2)c2ccccc21 was read as GalR3 antagonist -6, NR2F2 inh 10, NR2E3 ag-1 -9, CHT inh -9.4*, CHT allo act inactive, NR2E3 ag-2 1, CHT inh conf 24%* and HEK293 MPD ctr inactive.
For Nc1ncnc2c1ncn2C1OC(C(=O)NC2CC2)C(O)C1O (stereo not given) the results were NR2F2 inh -80, NR2E3 ag-1 -18, CHT inh -5.1*, CHT allo act inactive, NR2E3 ag-2 -3, CHT inh conf 44%* and HEK293 MPD ctr inactive.
